According to ChEMBL document CHEMBL2429739, “Double-targeting using a TrkC ligand conjugated to dipyrrometheneboron difluoride (BODIPY) based photodynamic therapy (PDT) agent” (J Med Chem, 2013):
pIC50: −log10 of the molar value. Calls of active or inactive are those of the source. The rule behind the calls is not given here.

Assays:
[1] = Cytotoxicity against human SH-SY5Y cells expressing TrkC assessed as cell viability after 2 hrs followed by 7.3 J/cm'2 halogen light irradiation measured after 24 hrs by MTT assay; assay type: functional, cell-based; details: light or radiation study
Procedure, shortened: (§1)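 Cells seeded overnight at about 10,000/well (NIH3T3-TrkC) or 7000/well (NIH3T3-WT, SY5Y). Agent applied at 0.02–2 μM final in protein-free PFHM-II medium (<0.001% DMSO) for 2 h. Cells washed and given fresh medium, then irradiated with >480 nm halogen light at 12.2 mW/cm2 (7.3 J/cm2, 10 min). After 24 h, MTT added for 3.5 h; OD read at 570 nm. % dead = 100 − (OD treated/OD control)×100; three runs.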

[2] = Cellular uptake in mitochondria of mouse NIH/3T3 cells expressing TrkC at 1 uM after 12 hrs by confocal microscopy; assay type: ADME; details: nih3t3, 12 h
Procedure, shortened: (§2)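 NIH3T3-TrkC cells (grown in DMEM/F12 with G418 and 10% newborn calf serum) incubated with agent at 1 μM for 12 h at 37 °C, then PBS-washed. Co-stained with LysoTracker Red 500 nM for 30 min at 37 °C, or with MitoTracker Deep Red / ER-Tracker Blue-White at 100 nm for 15 min. Washed again, then live cells imaged by multiphoton confocal Z-stacks in 0.5 μm steps.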

NIH3T3 [3] = experiment: Dark cytotoxicity against mouse NIH/3T3 cells expressing TrkC assessed as cell viability by MTT assay; assay type: cell-based
Procedure, shortened: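 NIH3T3-TrkC cells given the same 2 h agent treatment and wash as in the light assay, but kept without illumination. Viability measured by MTT; three runs.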

NIH3T3 [4] = experiment: Cytotoxicity against mouse NIH/3T3 cells expressing TrkC assessed as cell viability incubated for 2 hrs followed by 7.3 J/cm'2 halogen light irradiation measured after 24 hrs by MTT assay in presence of 20 uM of IY-IY; assay type: functional, cell-based
Procedure, shortened: (§3)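 NIH3T3-TrkC cells treated for 2 h with agent (0.02–2 μM) together with a constant 20 μM IY-IY or 3.5 nM NT-3 competitor. Cells washed, then irradiated at >480 nm, 12.2 mW/cm2, 7.3 J/cm2. After 24 h, viability read by MTT (OD 570 nm) and expressed as % dead cells; three runs.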

NIH3T3 [5] = experiment: Cytotoxicity against mouse NIH/3T3 cells expressing TrkC assessed as cell viability incubated for 2 hrs followed by 7.3 J/cm'2 halogen light irradiation measured after 24 hrs by MTT assay; assay type: functional, cell-based; details: for pIC50: NIH3T3, light or radiation study; procedure, shortened: as §1
Mus musculus = experiment: Toxicity in mouse under dark condition at 100 mg/kg after 12 days; assay type: organism-based; set-up: dose 100 mg/kg; details: in vivo, 288 h
NIH3T3 [6] = experiment: Cellular uptake in wild type mouse NIH/3T3 cells at 0.5 uM after 2 hrs by confocal microscopy; assay type: ADME, cell-based; details: nih3t3, 2 h
Procedure, shortened: (§4)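 TrkC-transfected or wild-type NIH3T3 cells exposed to agent at 0.5 μM in supernatant for 2 h. Cells washed three times with PBS, then imaged live by confocal microscopy. Intracellular fluorescence intensity was quantified over 100 cells.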

[7] = Cellular uptake in endoplasmic reticulum of mouse NIH/3T3 cells expressing TrkC at 1 uM after 12 hrs by confocal microscopy; assay type: ADME, cell-based; details: nih3t3, 12 h; procedure, shortened: as §2
NIH3T3 [8] = experiment: Cellular uptake in mouse NIH/3T3 cells expressing TrkC at 0.5 uM after 2 hrs by confocal microscopy; assay type: ADME, cell-based; details: nih3t3, 2 h; procedure, shortened: as §4
[9] = Cellular uptake in lysosome of mouse NIH/3T3 cells expressing TrkC at 1 uM after 12 hrs by confocal microscopy; assay type: ADME, cell-based; details: nih3t3, 12 h; procedure, shortened: as §2
NIH3T3 [10] = experiment: Cytotoxicity against mouse NIH/3T3 cells expressing TrkC assessed as cell viability incubated for 2 hrs followed by 7.3 J/cm'2 halogen light irradiation measured after 24 hrs by MTT assay in presence of 3.5 nM of NT3; assay type: functional, cell-based; procedure, shortened: as §3
NIH3T3 [11] = experiment: Cytotoxicity against wild type mouse NIH/3T3 cells assessed as cell viability after 2 hrs followed by 7.3 J/cm'2 halogen light irradiation measured after 24 hrs by MTT assay; assay type: cell-based; details: nih3t3, 24 h; procedure, shortened: as §1

SMILES | pIC50 [1] | Drug uptake [2] | Activity (NIH3T3 [3]) | Activity (NIH3T3 [4]) | Activity (NIH3T3 [5]) | pIC50 (NIH3T3 [5]) | Activity (Mus musculus) | Drug uptake (NIH3T3 [6]) | Drug uptake [7] | Drug uptake (NIH3T3 [8]) | Drug uptake [9] | Activity (NIH3T3 [10]) | Activity (NIH3T3 [11])
CC[C@H](C)[C@H](N)c1cn([C@@H](Cc2ccc(O)cc2)C(=O)N2CCN(c3nc(NCCOCCOCCOCc4cn(CCCC5=C6C(C)=C(I)C(C)=[N+]6[B-](F)(F)n6c(C)c(I)c(C)c65)nn4)nc(N4CCN(C(=O)[C@H](Cc5ccc(O)cc5)n5cc([C@@H](N)[C@@H](C)CC)nn5)CC4)n3)CC2)nn1 | 6.82 | Not Active | Non-toxic | Active | Dose-dependent effect | 6.46 | Non-toxic | Not Active | Not Active | Active | Active | Active | Active
CC[C@H](C)[C@@H](C(=O)N1CCN(c2nc(NCCOCCOCCOCc3cn(CCCC4=C5C(C)=C(I)C(C)=[N+]5[B-](F)(F)n5c(C)c(I)c(C)c54)nn3)nc(N3CCN(C(=O)[C@H]([C@@H](C)CC)n4cc([C@@H](N)Cc5ccc(O)cc5)nn4)CC3)n2)CC1)n1cc([C@@H](N)Cc2ccc(O)cc2)nn1 | – | – | – | – | – | < 5.70 | – | – | – | Not Active | – | – | –
